Assays:
Homo sapiens [1] = species: Homo sapiens; experiment: Inhibition of heparin-induced tau K18PL mutant aggregation assessed as soluble tau fragment level at 50 uM after 5 days by SDS-PAGE analysis
Summary of the method: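 Secondary centrifugation assay. Heparin-induced K18 P301L tau fibrillization mixtures with compound at 50 μM were centrifuged. Soluble and insoluble fractions were analysed by SDS-PAGE to give the percentage of tau remaining soluble.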

Plasma [2] = experiment: Volume of distribution in B6C3F1 mouse plasma at 5 mg/kg, ip after 16 hrs; assay type: ADME, organism-based; parameters: dose 5 mg/kg, route intraperitoneal; details: in vivo
Summary of the method: (§1)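 Mice given 5 mg/kg i.p. (n = 3 per time point) and sacrificed at times from 0.5 to 16 h after dosing. Perfused brain hemispheres were homogenized in 10 mM ammonium acetate pH 5.7 (50% w/v). Plasma came from EDTA blood. Samples were extracted with acetonitrile and quantified by LC-MS/MS (MRM, positive ESI) against matrix standard curves by linear regression.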

Mus musculus [3] = experiment: Toxicity in B6C3F1 mouse assessed as adverse effects up to 100 mg/kg, po; assay type: organism-based; parameters: dose 100 mg/kg, route oral; details: in vivo
Mus musculus [4] = experiment: Toxicity in B6C3F1 mouse assessed as change in neutrophil count at 50 mg/kg, po administered in water qd for 1 month; assay type: organism-based; parameters: dose 50 mg/kg, route oral; details: in vivo
Summary of the method: (§2)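 Female B6C3F1 mice, 2 months old (n = 5 per group), dosed for 1 month via drinking water containing 3% PEG400 and 0.5% methylcellulose. Dose equivalent 50 mg/kg/day, assuming about 5 ml water per mouse per day. Vehicle controls were included and water intake was monitored. At the end, body weight was taken, then perfusion, organ weights (heart, liver, kidney, spleen, brain) and complete blood counts.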

Mus musculus [5] = experiment: Toxicity in B6C3F1 mouse assessed as adverse effects at 50 mg/kg, po administered qd for 1 month; assay type: organism-based; parameters: dose 50 mg/kg, route oral; details: in vivo; summary of the method: as §2
Brain [6] = experiment: Fraction unbound in mouse brain homogenate at 1 uM after 5 hrs by equilibrium dialysis; assay type: ADME, tissue-based
Summary of the method: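 Rapid equilibrium dialysis. Compound at 1 μM in mouse plasma or brain homogenate, each diluted threefold with 100 mM sodium phosphate pH 7.4. Triplicate samples dialysed against the same buffer for 5 h at 37 °C with shaking. Both sides were matrix-matched, extracted with acetonitrile and run by LC-MS/MS. fu is buffer response over sample response; brain fu was corrected for tissue dilution.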

Mus musculus [7] = experiment: Toxicity in B6C3F1 mouse assessed as change in kidney weight at 50 mg/kg, po administered in water qd for 1 month; assay type: organism-based; parameters: dose 50 mg/kg, route oral; details: in vivo; summary of the method: as §2
[8] = AUC (0.5 to 16 hrs) in B6C3F1 mouse brain at 5 mg/kg, ip; assay type: ADME, organism-based; parameters: time 0.5-16 hr, dose 5 mg/kg, route intraperitoneal; summary of the method: as §1
Mus musculus [9] = experiment: Toxicity in B6C3F1 mouse assessed as change in lymphocyte count at 50 mg/kg, po administered in water qd for 1 month; assay type: organism-based; parameters: dose 50 mg/kg, route oral; details: in vivo; summary of the method: as §2
Mus musculus [10] = experiment: Toxicity in B6C3F1 mouse assessed as change in spleen weight at 50 mg/kg, po administered in water qd for 1 month; assay type: organism-based; parameters: dose 50 mg/kg, route oral; details: in vivo; summary of the method: as §2
Mus musculus [11] = experiment: Toxicity in B6C3F1 mouse assessed as change in WBC count at 50 mg/kg, po administered in water qd for 1 month; assay type: organism-based; parameters: dose 50 mg/kg, route oral; details: in vivo; summary of the method: as §2
Homo sapiens [12] = species: Homo sapiens; experiment: Inhibition of heparin-induced alexa red-labelled tau K18PL mutant aggregation after 6 hrs by thioflavin-T fluorescence assay relative to control
Summary of the method: (§3)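 Heparin-induced fibrillization of tau K18 fragment (residues 244–369) carrying P301L, with tau at 20 μM in sodium acetate buffer. Fibril formation was read by thioflavin-T fluorescence. IC50 came from sigmoidal fitting of concentration-response data, each concentration in triplicate. Values are from a single fit, or the mean of 2 or more analyses where marked.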

Brain [13] = experiment: Free AUC (0.5 to 16 hrs) in B6C3F1 mouse brain at 5 mg/kg, ip; assay type: ADME, organism-based; parameters: dose 5 mg/kg, route intraperitoneal; details: in vivo; summary of the method: as §1
Mus musculus [14] = experiment: Toxicity in B6C3F1 mouse assessed as change in heart weight at 50 mg/kg, po administered in water qd for 1 month; assay type: organism-based; parameters: dose 50 mg/kg, route oral; details: in vivo; summary of the method: as §2
[15] = Ratio of drug level in brain to plasma in B6C3F1 mouse at 5 mg/kg, ip after 16 hrs; assay type: ADME, organism-based; parameters: dose 5 mg/kg, route intraperitoneal; details: read-out: BPR; summary of the method: as §1
[16] = Half life in B6C3F1 mouse plasma at 5 mg/kg, ip after 16 hrs; assay type: ADME, organism-based; parameters: dose 5 mg/kg, route intraperitoneal; summary of the method: as §1
[17] = Clearance in B6C3F1 mouse plasma at 5 mg/kg, ip after 16 hrs; assay type: ADME, organism-based; parameters: dose 5 mg/kg, route intraperitoneal; summary of the method: as §1
[18] = Plasma concentration in B6C3F1 mouse at 10 mg/kg, po at 1 hr; assay type: ADME, organism-based; parameters: dose 10 mg/kg, route oral
[19] = Oral bioavailability in B6C3F1 mouse at 10 mg/kg at 1 hr; assay type: ADME, organism-based; details: in vivo
[20] = Ratio of unbound fraction in brain to plasma in B6C3F1 mouse at 5 mg/kg, ip after 16 hrs; assay type: ADME, organism-based; parameters: dose 5 mg/kg, route intraperitoneal; details: in vivo; summary of the method: as §1
Mus musculus [21] = experiment: Toxicity in B6C3F1 mouse assessed as change in liver weight at 50 mg/kg, po administered in water qd for 1 month; assay type: organism-based; parameters: dose 50 mg/kg, route oral; details: in vivo; summary of the method: as §2
[22] = Drug uptake in B6C3F1 mouse brain at 5 mg/kg, ip after 1 hr; assay type: ADME, organism-based; parameters: dose 5 mg/kg, route intraperitoneal; details: B6C3F1, mouse, brain, read-out: Drug uptake
Summary of the method: (§4)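 Single i.p. dose of 5 mg/kg, sacrifice 1 h later. Perfused brain hemispheres were homogenized in 10 mM ammonium acetate pH 5.7 (50% w/v). EDTA plasma was taken. Brain homogenate or plasma was extracted with acetonitrile and analysed by LC-MS/MS (MRM) against matrix standard curves. Brain-to-plasma ratio was taken from total levels.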

[23] = Drug uptake in B6C3F1 mouse plasma at 5 mg/kg, ip after 1 hr; assay type: ADME, organism-based; parameters: dose 5 mg/kg, route intraperitoneal; details: B6C3F1, mouse, plasma; summary of the method: as §4
Brain [24] = experiment: Clearance in B6C3F1 mouse brain at 5 mg/kg, ip after 16 hrs; assay type: ADME, organism-based; parameters: dose 5 mg/kg, route intraperitoneal; details: in vivo; summary of the method: as §1
[25] = AUC (0.5 to 16 hrs) in B6C3F1 mouse plasma at 5 mg/kg, ip; assay type: ADME, organism-based; parameters: time 0.5-16 hr, dose 5 mg/kg, route intraperitoneal; summary of the method: as §1
Mus musculus [26] = experiment: Toxicity in B6C3F1 mouse assessed as change in brain weight at 50 mg/kg, po administered in water qd for 1 month; assay type: organism-based; parameters: dose 50 mg/kg, route oral; details: in vivo; summary of the method: as §2
Mus musculus [27] = experiment: Toxicity in B6C3F1 mouse assessed as adverse event at 50 mg/kg, po administered in water qd for 1 month; assay type: organism-based; parameters: dose 50 mg/kg, route oral; details: in vivo; summary of the method: as §2
[28] = Plasma concentration in B6C3F1 mouse at 5 mg/kg, ip at 1 hr; assay type: ADME, organism-based; parameters: dose 5 mg/kg, route intraperitoneal; summary of the method: as §4
Mus musculus [29] = experiment: Toxicity in B6C3F1 mouse assessed as body weight loss at 50 mg/kg, po administered in water qd for 1 month relative to control; assay type: organism-based; parameters: dose 50 mg/kg, route oral; details: in vivo; summary of the method: as §2
Mus musculus [30] = experiment: Toxicity in B6C3F1 mouse assessed as mild and transient lethargy at 100 mg/kg, po; assay type: organism-based; parameters: dose 100 mg/kg, route oral; details: in vivo
Plasma [31] = experiment: Free AUC (0.5 to 16 hrs) in B6C3F1 mouse plasma at 5 mg/kg, ip; assay type: ADME, organism-based; parameters: dose 5 mg/kg, route intraperitoneal; details: in vivo; summary of the method: as §1
Mus musculus [32] = experiment: Ratio of drug level in brain to plasma in B6C3F1 mouse at 5 mg/kg, ip after 1 hr
Mus musculus [33] = experiment: Toxicity in B6C3F1 mouse assessed as change in RBC count at 50 mg/kg, po administered in water qd for 1 month; assay type: organism-based; parameters: dose 50 mg/kg, route oral; details: in vivo; summary of the method: as §2
[34] = Drug uptake in B6C3F1 mouse brain at 50 mg/kg, po administered qd in drinking water for 3 days; assay type: ADME, organism-based; parameters: dose 50 mg/kg, route oral; details: read-out: Drug uptake
Summary of the method: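 Brain levels were measured after 3 days. Perfused brain hemispheres were homogenized in 10 mM ammonium acetate, pH 5.7 (50% w/v), extracted with acetonitrile, and analysed by LC-MS/MS (MRM) against brain-homogenate standard curves. Free level was calculated from the equilibrium-dialysis brain unbound fraction.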

[35] = Inhibition of heparin-induced alexa red-labelled tau K18PL mutant aggregation after 6 hrs by thioflavin-T fluorescence assay; parameters: species or system Homo sapiens; summary of the method: as §3

SMILES: Nc1scc2c(C(=O)NC3CC3)nn(-c3ccc(F)cc3)c(=O)c12
- inhibition (Homo sapiens [1]): 78%
- Vd (Plasma [2]): 246 mL
- Activity (Mus musculus [3]): Non-toxic
- Activity (Mus musculus [4]): Non-toxic
- Activity (Mus musculus [5]): Non-toxic
- Fu (Brain [6]): 4.3%
- Activity (Mus musculus [7]): Non-toxic
- AUC(0-t) [8]: 4510 ng·h/mL
- Activity (Mus musculus [9]): Non-toxic
- Activity (Mus musculus [10]): Non-toxic
- Activity (Mus musculus [11]): Non-toxic
- Imax (Homo sapiens [12]): 88%
- fAUC (Brain [13]): 195 ng·h/mL
- Activity (Mus musculus [14]): Non-toxic
- Kp at 16 h [15]: 1.9
- half-life [16]: 2.2 h
- CL/F [17]: 1.31 mL/min
- concentration at 1 h [18]: 832 ng/mL
- bioavailability [19]: 60%
- BPR [20]: 1.2
- Activity (Mus musculus [21]): Non-toxic
- concentration at 1 h [22]: 670 ng/g
- concentration at 1 h [23]: 610 ng/mL
- CL (Brain [24]): 50 mL/h
- AUC(0-t) [25]: 2350 ng·h/mL
- Activity (Mus musculus [26]): Non-toxic
- Activity (Mus musculus [27]): Non-toxic
- concentration at 1 h [28]: 610 ng/mL
- Activity (Mus musculus [29]): Non-toxic
- Activity (Mus musculus [30]): Toxic
- fAUC (Plasma [31]): 162 ng·h/mL
- BPR (Mus musculus [32]): 1.09
- Activity (Mus musculus [33]): Non-toxic
- concentration at 72 h [34]: 139 nM
- IC50 [35]: 2500 nM

Source: ChEMBL document CHEMBL2057102, “Aminothienopyridazine inhibitors of tau aggregation: evaluation of structure-activity relationship leads to selection of candidates with desirable in vivo properties” (Bioorg Med Chem, 2012)
